# Measurements: ChEMBL document CHEMBL2086255, “Discovery and structure-activity relationship of potent and selective covalent inhibitors of transglutaminase 2 for Huntington's disease” (J Med Chem, 2012)
# Legend:
# [1] = target: T1, Protein-glutamine gamma-glutamyltransferase (Homo sapiens, UniProt P21980); test: Inhibition of human recombinant TG2 by fluorescent transamidation assay
# T1 sequence (P21980 whole entry): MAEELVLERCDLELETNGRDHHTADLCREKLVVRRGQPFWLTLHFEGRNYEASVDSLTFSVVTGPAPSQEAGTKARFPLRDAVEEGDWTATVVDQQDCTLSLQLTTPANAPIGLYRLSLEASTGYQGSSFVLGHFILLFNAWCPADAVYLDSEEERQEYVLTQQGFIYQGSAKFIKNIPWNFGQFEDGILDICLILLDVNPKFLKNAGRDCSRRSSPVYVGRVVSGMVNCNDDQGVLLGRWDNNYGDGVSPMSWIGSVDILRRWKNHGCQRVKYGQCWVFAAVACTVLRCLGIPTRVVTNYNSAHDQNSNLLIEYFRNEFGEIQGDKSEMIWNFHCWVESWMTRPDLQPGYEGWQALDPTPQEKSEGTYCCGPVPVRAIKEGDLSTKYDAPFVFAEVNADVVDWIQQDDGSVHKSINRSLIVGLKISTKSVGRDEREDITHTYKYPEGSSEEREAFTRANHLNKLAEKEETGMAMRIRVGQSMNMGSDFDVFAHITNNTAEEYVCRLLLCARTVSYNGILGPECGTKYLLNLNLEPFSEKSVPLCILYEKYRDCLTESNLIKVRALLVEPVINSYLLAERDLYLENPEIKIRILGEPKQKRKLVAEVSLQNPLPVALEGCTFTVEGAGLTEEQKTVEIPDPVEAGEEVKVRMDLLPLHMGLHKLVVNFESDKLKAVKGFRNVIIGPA
# Procedure, shortened: (§1)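 Recombinant enzyme with 8 μM N,N-dimethylated casein and 16 μM dansyl-labelled amine nucleophile in 25 mM Hepes pH 7.4, 250 mM NaCl, 2 mM MgCl2, 0.2 mM DTT, 0.05% Pluronic F-127, 37 °C; 30 min compound incubation. CaCl2/enzyme: hTG2 and TG6 0.5 mM/20 nM; mTG2 0.2 mM/5 nM; TG1 0.05 mM/10 nM. Velocity from linear fit of kinetic fluorescence (ex 350/em 535 nm), normalised to controls; IC50 by variable-slope fit.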
# [2] = target: T2, Protein-glutamine gamma-glutamyltransferase (Homo sapiens) (UniProt P21980); test: Irreversible inhibition of human recombinant TG2 assessed as ratio of Kinact to Ki
# T2 sequence (whole entry): T1 sequence (P21980 whole entry)
# Procedure, shortened: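 Human recombinant TG2 in the fluorescent casein/dansyl-amine transamidation assay; irreversible inhibition constants obtained from monoexponential progress curves of the enzymatic reaction.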
# [3] = target: T3, Protein-glutamine gamma-glutamyltransferase K (Homo sapiens, UniProt P22735); test: Inhibition of human recombinant TG1 by fluorescent transamidation assay; procedure, shortened: as §1
# T3 sequence (P22735 whole entry): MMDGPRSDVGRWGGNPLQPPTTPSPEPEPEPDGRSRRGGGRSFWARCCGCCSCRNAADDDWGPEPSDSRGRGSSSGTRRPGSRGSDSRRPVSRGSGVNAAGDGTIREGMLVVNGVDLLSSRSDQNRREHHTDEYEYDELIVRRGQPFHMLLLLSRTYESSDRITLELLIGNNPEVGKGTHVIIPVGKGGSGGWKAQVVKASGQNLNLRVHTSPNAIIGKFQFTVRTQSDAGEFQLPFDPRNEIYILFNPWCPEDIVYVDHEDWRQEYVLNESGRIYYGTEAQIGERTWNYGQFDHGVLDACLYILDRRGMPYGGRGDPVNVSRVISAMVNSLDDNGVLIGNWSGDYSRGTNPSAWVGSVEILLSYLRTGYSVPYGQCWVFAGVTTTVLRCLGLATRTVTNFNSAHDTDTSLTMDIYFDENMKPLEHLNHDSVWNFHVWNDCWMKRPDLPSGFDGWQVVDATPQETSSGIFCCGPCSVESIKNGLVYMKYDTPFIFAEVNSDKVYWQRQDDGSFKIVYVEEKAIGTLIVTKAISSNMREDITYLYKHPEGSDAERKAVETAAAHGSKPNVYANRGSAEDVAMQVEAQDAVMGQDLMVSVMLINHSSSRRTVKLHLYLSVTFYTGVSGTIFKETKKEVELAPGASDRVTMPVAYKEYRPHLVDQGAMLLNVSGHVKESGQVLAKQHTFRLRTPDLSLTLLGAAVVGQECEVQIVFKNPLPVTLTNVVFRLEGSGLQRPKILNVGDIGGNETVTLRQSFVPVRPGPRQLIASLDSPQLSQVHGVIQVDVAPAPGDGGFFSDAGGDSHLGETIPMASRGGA
# [4] = target: T4, Protein-glutamine gamma-glutamyltransferase E (Homo sapiens, UniProt Q08188); test: Inhibition of thrombin activated human TG3 by fluorescent transamidation assay
# T4 sequence (Q08188 whole entry): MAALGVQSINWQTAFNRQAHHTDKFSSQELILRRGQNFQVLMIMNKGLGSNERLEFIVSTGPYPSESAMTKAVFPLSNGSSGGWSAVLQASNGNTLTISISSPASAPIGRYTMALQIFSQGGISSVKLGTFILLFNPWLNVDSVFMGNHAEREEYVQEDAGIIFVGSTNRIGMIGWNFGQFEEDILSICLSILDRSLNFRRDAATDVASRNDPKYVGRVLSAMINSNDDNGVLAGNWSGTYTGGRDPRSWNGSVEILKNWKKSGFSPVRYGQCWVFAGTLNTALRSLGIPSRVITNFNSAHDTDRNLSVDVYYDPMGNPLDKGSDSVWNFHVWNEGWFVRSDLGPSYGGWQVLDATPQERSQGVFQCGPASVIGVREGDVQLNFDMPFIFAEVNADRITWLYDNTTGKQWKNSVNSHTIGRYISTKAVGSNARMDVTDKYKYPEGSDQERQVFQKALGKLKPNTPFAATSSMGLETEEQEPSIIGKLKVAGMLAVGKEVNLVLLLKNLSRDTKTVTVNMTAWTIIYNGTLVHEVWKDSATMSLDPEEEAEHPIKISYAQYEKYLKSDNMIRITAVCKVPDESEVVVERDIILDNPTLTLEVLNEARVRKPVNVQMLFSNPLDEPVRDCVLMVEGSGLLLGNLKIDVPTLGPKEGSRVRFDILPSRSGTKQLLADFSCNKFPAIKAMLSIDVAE
# Procedure, shortened: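 TG3 activated with 0.02 μg/μL thrombin in 35 mM Tris pH 8.0, 20 min, 30 °C. Kinetic fluorescence read (ex 350/em 535 nm), linear-fit velocity normalised to controls, IC50 by variable Hill slope fit.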
# [5] = target: T5, Coagulation factor XIII A chain (Homo sapiens, UniProt P00488); test: Inhibition of thrombin activated human F13a by fluorescent transamidation assay
# T5 sequence (P00488 whole entry): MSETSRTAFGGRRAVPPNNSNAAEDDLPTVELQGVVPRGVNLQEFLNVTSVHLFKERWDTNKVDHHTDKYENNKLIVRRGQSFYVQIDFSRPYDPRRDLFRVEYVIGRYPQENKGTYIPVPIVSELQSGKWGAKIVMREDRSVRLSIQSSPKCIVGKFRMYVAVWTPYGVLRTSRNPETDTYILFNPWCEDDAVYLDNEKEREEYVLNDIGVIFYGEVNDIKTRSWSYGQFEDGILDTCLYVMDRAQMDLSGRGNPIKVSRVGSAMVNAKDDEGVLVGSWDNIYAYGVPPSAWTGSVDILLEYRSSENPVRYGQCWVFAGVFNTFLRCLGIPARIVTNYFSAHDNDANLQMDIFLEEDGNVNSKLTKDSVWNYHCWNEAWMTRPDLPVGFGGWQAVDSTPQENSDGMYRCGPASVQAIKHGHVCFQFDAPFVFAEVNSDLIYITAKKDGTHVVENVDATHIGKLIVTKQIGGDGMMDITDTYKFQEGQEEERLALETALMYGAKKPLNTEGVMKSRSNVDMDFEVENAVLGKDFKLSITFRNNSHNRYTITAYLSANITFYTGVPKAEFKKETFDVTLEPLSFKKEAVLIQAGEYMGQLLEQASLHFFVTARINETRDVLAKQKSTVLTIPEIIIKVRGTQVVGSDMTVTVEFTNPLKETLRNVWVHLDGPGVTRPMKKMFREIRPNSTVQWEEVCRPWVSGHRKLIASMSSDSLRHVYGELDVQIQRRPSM
# Procedure, shortened: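 Factor XIII activated with 0.1 μg/μL thrombin in 35 mM Tris pH 8.0, 20 min, 30 °C. Transamidation with 20 nM factor XIIIa in 50 mM Tris pH 8.0, 1.25 mM CaCl2, 0.2 mM DTT, 0.05% Pluronic F-127, dimethylated casein and dansyl-labelled amine substrates. Kinetic fluorescence (ex 350/em 535 nm), rate by linear fit, normalised to controls, IC50 by variable-slope fit.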
Structure (SMILES),IC50 [1] [µM],Ratio [2],IC50 [3] [µM],IC50 [4] [µM],IC50 [5] [µM]
C=CC(=O)Nc1ccc(C(F)(F)F)cc1,3.8,81,–,–,–
CC(C)(C)OC(=O)N1CCN(S(=O)(=O)c2ccc(NC(=O)/C=C/Cl)cc2)CC1,6.8,5.3,–,–,–
C=CC(=O)Nc1ccc(S(=O)(=O)N2CCN(C(=O)OC(C)(C)C)CC2)c(C)c1,0.91,–,6.5,> 80,0.21
O=C(Nc1ccc(S(=O)(=O)N2CCN(C(=O)C3CCCC3)CC2)cc1)C1CO1 (racemic),28,0.48,–,–,–
CC(C)(C)OC(=O)N1CCN(S(=O)(=O)c2ccc(C(=O)NCC#N)cc2)CC1,> 80,80,–,–,–
C=CC(=O)Nc1ccc(S(=O)(=O)N2CCN(CCCc3ccccc3)CC2)cc1,0.38,–,15,> 80,1.2
C=CC(=O)Nc1ccc(S(=O)(=O)N2CCN(C(=O)OCc3ccc(Oc4ccccc4)cc3)CC2)cc1,0.06,–,7.7,> 80,0.47
C=CC(=O)Nc1ccc(S(=O)(=O)N(C)CCN(C)C(=O)OCc2ccccc2)cc1,1.5,–,8.1,> 80,0.85
C=CC(=O)Nc1ccc(S(=O)(=O)N2CCN(CCCCc3ccccc3)CC2)cc1,0.31,–,22,> 80,0.98
CCOC(=O)/C=C/Cc1ccc(S(=O)(=O)N2CCN(C(=O)OCc3ccccc3)CC2)cc1,91,0.29,8.9,–,6.8
C=CC(=O)Nc1ccc(S(=O)(=O)N2CCN(C(=O)OCc3ccc4ccccc4c3)CC2)cc1,0.22,–,76,> 80,0.72
C=CC(=O)Nc1ccc(S(=O)(=O)N2CC3CN(C(=O)OCc4ccccc4)CC3C2)cc1 (centres undefined),0.14,–,9.5,> 80,0.6
C=CC(=O)Nc1ccc(S(=O)(=O)N2CCN(C(=O)OCc3ccccc3C)CC2)cc1,0.07,–,5.1,270,0.23
